Results on four compounds are retold here after ChEMBL document CHEMBL1268850, “Search for antifungal compounds from the wood of durable tropical trees” (2010).

Converted amounts (≈) assume the structure as drawn. Some results are limits rather than exact numbers.

In assay [1] the test system is Nannizzia gypsea. As to the kind of experiment: Antifungal activity against Microsporum gypseum LMGO 533 after 5 days microdilution technique. Type of assay: functional. The conditions noted are these: LMGO 533, 120 h. In outline: (§1)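 Dermatophytes were maintained on potato dextrose agar and subcultured 5 days at 28 °C before testing. Microdilution followed CLSI M38-A, with extracts at 500 to 0.98 µg/mL and pure compounds at 256 to 0.5 µg/mL. Fluconazole and itraconazole were the references. Plates were incubated at 32 °C and read after 5 days. MIC is the lowest concentration preventing visible growth, in triplicate.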
On the technique in general: In broth dilution the organism is exposed to a series of concentrations in liquid medium.

Assay [2] concerns Trichophyton mentagrophytes. Description: Antifungal activity against Trichophyton mentagrophytes LMGO 09 after 5 days microdilution technique. In kind it is functional. The conditions noted are these: LMGO 09, 120 h. In outline:
as §1

In assay [3] the test system is Candida parapsilosis. As to the kind of experiment: Antifungal activity against Candida parapsilosis ATCC 22019 after 2 days microdilution technique. Particulars: Lodderomyces parapsilosis, ATCC 22019, 48 h.
Assay [4] concerns Microsporum canis. Description: Antifungal activity against Microsporum canis LMGO 22 after 5 days microdilution technique. In kind it is functional. The conditions noted are these: LMGO 22, 120 h. In outline:
as §1

The subject of assay [5] is Nakaseomyces glabratus. Description: Antifungal activity against Candida glabrata LMGO 44 after 2 days microdilution technique. The conditions noted are these: LMGO 44, 48 h.
In assay [6] the test system is Trichophyton rubrum. Description: Antifungal activity against Trichophyton rubrum LMGO 06 after 5 days microdilution technique. Type of assay: functional. Particulars: LMGO 06, 120 h. The essentials: as §1
The test system of assay [7] is Cryptococcus gattii species complex. As to the kind of experiment: Antifungal activity against Cryptococcus gattii LMGO L1 after 2 days microdilution technique. Particulars: LMGO L1, 48 h.
Assay [8] concerns Trichophyton rubrum. Description: Antifungal activity against Trichophyton rubrum LMGO 08 after 5 days microdilution technique. In kind it is functional. Particulars: LMGO 08, 120 h. The essentials: as §1
Assay [9] has as its system Candida albicans. Description: Antifungal activity against Candida albicans LMGO 102 after 2 days microdilution technique. Particulars: LMGO 102, 48 h.
The subject of assay [10] is Microsporum canis. Description: Antifungal activity against Microsporum canis LMGO 02 after 5 days microdilution technique. Type of assay: functional. The conditions noted are these: LMGO 02, 120 h. In outline: as §1
The test system of assay [11] is Trichophyton rubrum. Description: Antifungal activity against Trichophyton rubrum LMGO 4218 after 5 days microdilution technique. Type of assay: functional. Particulars: LMGO 4218, 120 h. In outline:
as §1

Assay [12] relates to Candida parapsilosis. Description: Antifungal activity against Candida parapsilosis LMGO 05 after 2 days microdilution technique. The conditions noted are these: Lodderomyces parapsilosis, LMGO 05, 48 h.
Assay [13] deals with Pichia kudriavzevii. Description: Antifungal activity against Candida krusei LMGO 174 after 2 days microdilution technique. The conditions noted are these: LMGO 174, 48 h.
The subject of assay [14] is Trichophyton mentagrophytes. As to the kind of experiment: Antifungal activity against Trichophyton mentagrophytes LMGO 1931 after 5 days microdilution technique. In kind it is functional. Particulars: LMGO 1931, 120 h. The essentials:
as §1

The subject of assay [15] is Nannizzia gypsea. Description: Antifungal activity against Microsporum gypseum LMGO 10 after 5 days microdilution technique. In kind it is functional. Particulars: LMGO 10, 120 h. In outline:
as §1

Assay [16] relates to Candida albicans. As to the kind of experiment: Antifungal activity against Candida albicans ATCC 10231 after 2 days microdilution technique. The conditions noted are these: ATCC 10231, 48 h.
Assay [17] relates to Cryptococcus gattii species complex. Description: Antifungal activity against Cryptococcus gattii LMGO L1 after 5 days microdilution technique. In kind it is functional, Cryptococcus bacillisporus. Particulars: LMGO L1, 120 h. The essentials: (§2)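 Yeasts were kept on potato dextrose agar and subcultured 2 days at 28 °C before testing. Broth microdilution followed CLSI M27-A2. Crude extracts were tested at 500 to 0.98 µg/mL and pure compounds at 256 to 0.5 µg/mL. Fluconazole (64 to 0.125 µg/mL) and itraconazole (16 to 0.031 µg/mL) served as references. Plates were incubated at 32 °C. MIC is the lowest concentration with no visible growth, in triplicate.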

For assay [18], the system named is Candida parapsilosis. Description: Antifungal activity against Candida parapsilosis ATCC 22019 after 5 days microdilution technique. Particulars: Lodderomyces parapsilosis, ATCC 22019, 120 h. In kind it is functional. In outline: as §2
In assay [19] the test system is Candida albicans. As to the kind of experiment: Antifungal activity against Candida albicans ATCC 10231 after 5 days microdilution technique. Type of assay: functional. The conditions noted are these: ATCC 10231, 120 h. In outline:
as §2

Assay [20] deals with Candida albicans. Description: Antifungal activity against Candida albicans LMGO 102 after 5 days microdilution technique. Type of assay: functional. Particulars: LMGO 102, 120 h. The essentials: as §2
Assay [21] relates to Nakaseomyces glabratus. As to the kind of experiment: Antifungal activity against Candida glabrata LMGO 44 after 5 days microdilution technique. Particulars: LMGO 44, 120 h. In kind it is functional. In outline: as §2
Assay [22] concerns Pichia kudriavzevii. Description: Antifungal activity against Candida krusei LMGO 174 after 5 days microdilution technique. In kind it is functional. The conditions noted are these: LMGO 174, 120 h. In outline: as §2

As to `C=CCCCCCCCC[C@@H]1C[C@H](C[C@@H](O)CO)C(=O)O1` [RUBRENOLIDE], the MIC worked out at 256 µg/mL (≈ 858 µM) against Nannizzia gypsea [1]; 8 µg/mL (≈ 26.8 µM) in assay [2]; 32 µg/mL (≈ 107 µM) with Candida parapsilosis [3]; 128 µg/mL (≈ 429 µM) in the assay with Microsporum canis [4]; 4 µg/mL (≈ 13.4 µM) against Nakaseomyces glabratus [5]; 8 µg/mL (≈ 26.8 µM) against Trichophyton rubrum [6]. Further, the MIC came to 256 µg/mL (≈ 858 µM) in assay [7]; 8 µg/mL (≈ 26.8 µM) with Trichophyton rubrum [8]; 16 µg/mL (≈ 53.6 µM) in the assay on Candida albicans [9]; 16 µg/mL (≈ 53.6 µM) in the assay on Microsporum canis [10]; 16 µg/mL (≈ 53.6 µM) against Trichophyton rubrum [11]; 32 µg/mL (≈ 107 µM) in the assay on Candida parapsilosis [12]. In addition, the MIC against Pichia kudriavzevii [13] was 64 µg/mL (≈ 214 µM); in assay [14], 64 µg/mL (≈ 214 µM); with Nannizzia gypsea [15], 16 µg/mL (≈ 53.6 µM); in the assay on Candida albicans [16], 64 µg/mL (≈ 214 µM).

`C#CCCCCCCCC[C@@H]1C[C@H](C[C@@H](O)CO)C(=O)O1` [RUBRYNOLIDE]: the minimal inhibitory concentration (MIC) in the assay on Nannizzia gypsea [1] worked out at 32 µg/mL (≈ 108 µM); in [2], 32 µg/mL (≈ 108 µM); with Candida parapsilosis [3] it was 128 µg/mL (≈ 432 µM); in the assay with Microsporum canis [4] it was 64 µg/mL (≈ 216 µM); against Nakaseomyces glabratus [5], 32 µg/mL (≈ 108 µM); in the assay with Trichophyton rubrum [6], 32 µg/mL (≈ 108 µM). In addition, the MIC in assay [7] turned out to be 128 µg/mL (≈ 432 µM); in the assay with Trichophyton rubrum [8] it was 32 µg/mL (≈ 108 µM); against Candida albicans [9], 32 µg/mL (≈ 108 µM); in the assay on Microsporum canis [10] it was 32 µg/mL (≈ 108 µM); in the assay on Trichophyton rubrum [11] it was 32 µg/mL (≈ 108 µM); against Candida parapsilosis [12], 128 µg/mL (≈ 432 µM). For the same compound, the MIC against Pichia kudriavzevii [13] was 64 µg/mL (≈ 216 µM); in assay [14], > 256 µg/mL; in the assay on Nannizzia gypsea [15] it was 32 µg/mL (≈ 108 µM); in the assay on Candida albicans [16], 128 µg/mL (≈ 432 µM).

For `CCC(C)n1ncn(-c2ccc(N3CCN(c4ccc(OCC5COC(Cn6cncn6)(c6ccc(Cl)cc6Cl)O5)cc4)CC3)cc2)c1=O` (centres undefined) [ITRACONAZOLE], the MIC against Nannizzia gypsea [1] amounted to 0.975 µg/mL (≈ 1.38 µM); in assay [2], 0.25 µg/mL (≈ 0.354 µM); against Candida parapsilosis [3] it was 0.25 µg/mL (≈ 0.354 µM); in the assay with Microsporum canis [4], 16 µg/mL (≈ 22.7 µM); in the assay with Nakaseomyces glabratus [5], 0.5 µg/mL (≈ 0.709 µM); in the assay on Trichophyton rubrum [6] it was 0.125 µg/mL (≈ 0.177 µM). Also, the MIC is 2 µg/mL (≈ 2.83 µM) in assay [7]; 0.125 µg/mL (≈ 0.177 µM) in the assay on Trichophyton rubrum [8]; > 16 µg/mL against Candida albicans [9]; 16 µg/mL (≈ 22.7 µM) in the assay with Microsporum canis [10]; 0.5 µg/mL (≈ 0.709 µM) against Trichophyton rubrum [11]; 0.25 µg/mL (≈ 0.354 µM) against Candida parapsilosis [12]. In addition, the MIC is 16 µg/mL (≈ 22.7 µM) in the assay on Pichia kudriavzevii [13], 0.5 µg/mL (≈ 0.709 µM) in assay [14], 0.25 µg/mL (≈ 0.354 µM) in the assay with Nannizzia gypsea [15] and 0.5 µg/mL (≈ 0.709 µM) in the assay with Candida albicans [16].

Consider `OC(Cn1cncn1)(Cn1cncn1)c1ccc(F)cc1F` [FLUCONAZOLE], for which the MIC is > 64 µg/mL in [17]; 64 µg/mL (≈ 209 µM) with Nannizzia gypsea [1]; > 64 µg/mL with Candida parapsilosis [18]; 16 µg/mL (≈ 52.2 µM) in assay [2]; > 64 µg/mL with Microsporum canis [4]; 4 µg/mL (≈ 13.1 µM) in the assay with Trichophyton rubrum [6]. In addition, the MIC in the assay with Trichophyton rubrum [8] is 8 µg/mL (≈ 26.1 µM); in the assay with Microsporum canis [10], > 64 µg/mL; in the assay on Trichophyton rubrum [11], 32 µg/mL (≈ 104 µM); against Candida parapsilosis [12] it was 4 µg/mL (≈ 13.1 µM); in the assay on Candida albicans [19] it was > 64 µg/mL; in assay [14], 4 µg/mL (≈ 13.1 µM). Also, the MIC stood at 1 µg/mL (≈ 3.27 µM) in the assay with Candida albicans [20], 16 µg/mL (≈ 52.2 µM) with Nannizzia gypsea [15], 4 µg/mL (≈ 13.1 µM) against Nakaseomyces glabratus [21] and 8 µg/mL (≈ 26.1 µM) with Pichia kudriavzevii [22].

A word on the MIC: it is the lowest concentration found to suppress growth. Low values mean inhibition by little substance, high ones a need for much substance.
